From ChEMBL document CHEMBL4011623, “Development of 1-((1,4-trans)-4-Aryloxycyclohexyl)-3-arylurea Activators of Heme-Regulated Inhibitor as Selective Activators of the Eukaryotic Initiation Factor 2 Alpha (eIF2α) Phosphorylation Arm of the Integrated Endoplasmic Reticulum Stress Response” (J Med Chem, 2017) come the findings set out here.

Active and inactive are the calls of the source. No cut-off for these calls is given here.

Data set [1] can be described thus: Effect on beta actin protein expression in human CRL2813 cells at 5 uM after 8 hrs by Western blot analysis. It counts as ADME, cell-based. Conditions: crl2813, 8 h. The essentials:
(§1)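 CRL-2813 cells at 70% confluence in serum-containing, antibiotic-free medium; treated at 5 μM for 8 h. Lysed in M-PER on ice for 30 min, equal protein by BCA, SDS-PAGE and immunoblot for CHOP, cyclin D1 and β-actin. Blots representative of three independent experiments.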

Data set [2] concerns Mus musculus. The data set can be described thus: Neurotoxicity in NU008 nude mouse xenografted with human CRL2813 cells at 150 mg/kg, ip qd administered for 4 days followed by 4 days off and 3 days on for total 28 days. It counts as toxicity, organism-based. Conditions: in vivo. The essentials:
(§2)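 Xenograft-bearing nude mice dosed i.p. on the 28-day intermittent schedule (150 or 37.5 mg/kg in NMP/Cremophor EL/water). Euthanized at the end of treatment; organs harvested, fixed and examined histopathologically.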
On the technique in general: In xenograft studies the graft and the host belong to different species.

In data set [3] the target is Eukaryotic translation initiation factor 2-alpha kinase 1 (Homo sapiens) (UniProt Q9BQI3). The data set can be described thus: Activation of HRI in human CRL2813 cells assessed as increase in CHOP protein expression at 5 uM after 8 hrs by Western blot analysis. It counts as cell-based. The essentials:
as §1
Background: Immunoblotting shows a protein as a band on a membrane.

For data set [4] the target is unchanged. The data set is described as follows: Activation of HRI in human CRL2813cells assessed as decrease in cyclin D1 protein expression at 5 uM after 8 hrs by Western blot analysis. The essentials:
as §1

Data set [5] can be described thus: Tmax in NU008 nude mouse xenografted with human CRL2813 cells at 40 mg/kg, ip by LC-MS analysis. The class given is ADME, organism-based. The conditions noted are these: in vivo. In a few lines:
(§3)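 Single i.p. dose of 40 mg/kg. Blood sampled before and at 0.5, 1, 2, 4, 6, 24, 48 and 72 h, mixed with 0.1% EDTA. Whole-blood levels quantified by LC-MS/MS (C18 column at 45 °C) against a standard curve. At least three mice per time point, mean ± SEM.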

The subject of data set [6] is Mus musculus. The data set can be described thus: Toxicity in NU008 nude mouse xenografted with human CRL2813 cells assessed as body weight change at 150 mg/kg, ip qd administered for 4 days followed by 4 days off and 3 days on for total 28 days. It counts as organism-based. Conditions: in vivo. The essentials:
(§4)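 Male nude mice injected s.c. with CRL-2813 cells; once tumors reached 100–150 mm3, randomized into groups of nine. Given i.p. q.d. at 150 or 37.5 mg/kg (4 days on, 4 off, 3 on; 28 days total) in NMP/Cremophor EL/water at 1 μl/g. Vehicle controls received the mixture alone. Body weight measured twice weekly; tumors by caliper weekly. Mean ± SEM.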

The subject of data set [7] is Mus musculus. The data set is described as follows: Toxicity in NU008 nude mouse xenografted with human CRL2813 cells assessed as histopathologic change in spleen at 150 mg/kg, ip qd administered for 4 days followed by 4 days off and 3 days on for total 28 days. The class given is organism-based. Conditions: in vivo. In a few lines:
as §2

The nature of data set [8]: Antitumor activity against human CRL2813 cells xenografted in NU008 nude mouse assessed as tumor growth inhibition at 150 mg/kg, ip qd administered for 4 days followed by 4 days off and 3 days on for total 28 days relative to control. The class given is functional. The conditions noted are these: read-out: TGI. The essentials: as §4
Data set [9] addresses Eukaryotic translation initiation factor 2-alpha kinase 1 (Homo sapiens) (UniProt Q9BQI3). The data set can be described thus: Activation of HRI in human CRL2813 cells assessed as increase in eIF2alpha phosphorylation at 5 uM after 2 hrs by Western blot analysis. It counts as cell-based. In a few lines:
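Adherent CRL-2813 melanoma cells exposed to 5 μM for 2 h. Lysates immunoblotted with anti-phosphoserine-51 eIF2α and anti-total eIF2α antibodies after BCA normalization and SDS-PAGE. Gels representative of three independent experiments.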

The test system of data set [10] is Mus musculus. The data set can be described thus: Hepatotoxicity in NU008 nude mouse xenografted with human CRL2813 cells at 150 mg/kg, ip qd administered for 4 days followed by 4 days off and 3 days on for total 28 days. It counts as toxicity, organism-based. The conditions noted are these: in vivo. The essentials: as §2
Data set [11] relates to Mus musculus. The data set can be described thus: Toxicity in NU008 nude mouse xenografted with human CRL2813 cells assessed as body weight change at 37.5 mg/kg, ip qd administered for 4 days followed by 4 days off and 3 days on for total 28 days. It counts as organism-based. Conditions: in vivo. The essentials: as §4
The subject of data set [12] is Mus musculus. The data set is described as follows: Induction of eIF2alpha phosphorylation in tumor of NU008 nude mouse xenografted with human CRL2813 cells at 37.5 to 150 mg/kg, ip qd administered for 3 days by Western blot analysis. It counts as functional, organism-based. In a few lines:
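Mice bearing ~200 mm3 CRL-2813 xenografts injected on three consecutive days with vehicle or the same doses used in the efficacy study. Tumors excised, lysed and immunoblotted for phosphorylated and total eIF2α.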

The nature of data set [13]: Antiproliferative activity against human CRL2813 cells after 5 days by sulforhodamine B assay. It counts as functional, cell-based. The conditions noted are these: CRL2813, 120 h. The essentials: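 CRL-2813 melanoma cells grown 5 days with 0.5–20 μM compound, then fixed in cold 10% TCA and stained with sulforhodamine B. Bound dye measured. Growth % = 100×(T−T0)/(C−T0), with T0 at time zero. IC50 is the concentration giving 50% growth inhibition.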

Data set [14] has as its system Mus musculus. The data set can be described thus: Nephrotoxicity in NU008 nude mouse xenografted with human CRL2813 cells at 150 mg/kg, ip qd administered for 4 days followed by 4 days off and 3 days on for total 28 days. It counts as toxicity, organism-based. Conditions: in vivo. In a few lines: as §2
Data set [15] is described as follows: Apparent half life in NU008 nude mouse xenografted with human CRL2813 cells at 40 mg/kg, ip by LC-MS analysis. It counts as ADME, organism-based. Conditions: in vivo, read-out: t1/2(app) (converted). The essentials:
as §3

Data set [16] has as its system Mus musculus. The data set is described as follows: Cardiotoxicity in NU008 nude mouse xenografted with human CRL2813 cells at 150 mg/kg, ip qd administered for 4 days followed by 4 days off and 3 days on for total 28 days. It counts as toxicity, organism-based. Conditions: in vivo. The essentials:
as §2

For data set [17], the target named is Eukaryotic translation initiation factor 2-alpha kinase 1 (Mus musculus) (UniProt Q9Z2R9). The data set can be described thus: Activation of HRI in mouse KLN cells transfected with 5'UTR of ATF-4 mRNA fused firefly luciferase mRNA and 5'UTR lacking uORF fused renila luciferase mRNA assessed as increase in eIF2alpha phosphorylation by measuring ratio of firefly luciferase to renila luciferase at 5 uM after 16 hrs. The class given is cell-based.
Chain of Eukaryotic translation initiation factor 2-alpha kinase 1 (Mus musculus) (Q9Z2R9 whole entry, the tested form may be a part): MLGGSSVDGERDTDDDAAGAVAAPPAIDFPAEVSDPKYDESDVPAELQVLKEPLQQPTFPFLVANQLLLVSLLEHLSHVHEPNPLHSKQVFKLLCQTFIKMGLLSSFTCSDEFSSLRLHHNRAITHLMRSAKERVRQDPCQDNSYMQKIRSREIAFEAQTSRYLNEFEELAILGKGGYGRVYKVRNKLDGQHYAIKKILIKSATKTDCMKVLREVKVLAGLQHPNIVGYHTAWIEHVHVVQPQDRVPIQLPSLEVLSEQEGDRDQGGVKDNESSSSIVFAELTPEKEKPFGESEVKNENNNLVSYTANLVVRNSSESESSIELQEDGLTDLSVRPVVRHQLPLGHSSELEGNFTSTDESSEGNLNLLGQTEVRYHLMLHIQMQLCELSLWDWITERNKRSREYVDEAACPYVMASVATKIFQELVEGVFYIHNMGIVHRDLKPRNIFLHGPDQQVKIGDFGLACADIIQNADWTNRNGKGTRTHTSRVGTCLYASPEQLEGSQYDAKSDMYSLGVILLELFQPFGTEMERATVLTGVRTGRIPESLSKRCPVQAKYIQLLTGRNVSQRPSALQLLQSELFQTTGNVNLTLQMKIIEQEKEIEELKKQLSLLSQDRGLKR

Data set [18] deals with Mus musculus. The data set can be described thus: Toxicity in NU008 nude mouse xenografted with human CRL2813 cells assessed as histopathologic change in bone marrow at 150 mg/kg, ip qd administered for 4 days followed by 4 days off and 3 days on for total 28 days. The class given is organism-based. Conditions: in vivo. The essentials:
as §2

The target in data set [19] is Eukaryotic translation initiation factor 2-alpha kinase 1 (Homo sapiens) (UniProt Q9BQI3). The data set is described as follows: Activation of HRI in human CRL2813 cells assessed as induction of CHOP mRNA level at 5 uM by real-time PCR relative to 18S RNA. It counts as cell-based. The essentials:
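Fold induction of CHOP mRNA in cells treated at 5 μM, normalized to 18S RNA and expressed relative to DMSO (set to 1). Triplicate samples, three independent experiments, mean ± SEM.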

Data set [20] relates to CRL2813. The data set can be described thus: Antitumor activity against human CRL2813 cells xenografted in ip dosed NU008 nude mouse assessed as tumor growth inhibition administered qd for 4 days followed by 4 days off and 3 days on for total 28 days. The class given is functional, organism-based. In a few lines: as §4
In data set [21] the target is Eukaryotic translation initiation factor 2-alpha kinase 1 (Mus musculus) (UniProt Q9Z2R9). The data set can be described thus: Activation of HRI in mouse KLN cells transfected with 5'UTR of ATF-4 mRNA fused firefly luciferase mRNA and 5'UTR lacking uORF fused renila luciferase mRNA assessed as increase in eIF2alpha phosphorylation by measuring ratio of firefly luciferase to renila luciferase after 16 hrs. It counts as cell-based.

Data set [22] has the same target. The data set can be described thus: Activation of HRI in mouse KLN cells transfected with 5'UTR of ATF-4 mRNA fused firefly luciferase mRNA and 5'UTR lacking uORF fused renila luciferase mRNA assessed as increase in eIF2alpha phosphorylation by measuring ratio of firefly luciferase to renila luciferase at 1.25 uM after 16 hrs. The class given is cell-based.
The nature of data set [23]: Antitumor activity against human CRL2813 cells xenografted in NU008 nude mouse assessed as tumor growth inhibition at 37.5 mg/kg, ip qd administered for 4 days followed by 4 days off and 3 days on for total 28 days relative to control. The conditions noted are these: read-out: TGI. The class given is functional. The essentials: as §4

Chain of Eukaryotic translation initiation factor 2-alpha kinase 1 (Homo sapiens) (Q9BQI3 whole entry): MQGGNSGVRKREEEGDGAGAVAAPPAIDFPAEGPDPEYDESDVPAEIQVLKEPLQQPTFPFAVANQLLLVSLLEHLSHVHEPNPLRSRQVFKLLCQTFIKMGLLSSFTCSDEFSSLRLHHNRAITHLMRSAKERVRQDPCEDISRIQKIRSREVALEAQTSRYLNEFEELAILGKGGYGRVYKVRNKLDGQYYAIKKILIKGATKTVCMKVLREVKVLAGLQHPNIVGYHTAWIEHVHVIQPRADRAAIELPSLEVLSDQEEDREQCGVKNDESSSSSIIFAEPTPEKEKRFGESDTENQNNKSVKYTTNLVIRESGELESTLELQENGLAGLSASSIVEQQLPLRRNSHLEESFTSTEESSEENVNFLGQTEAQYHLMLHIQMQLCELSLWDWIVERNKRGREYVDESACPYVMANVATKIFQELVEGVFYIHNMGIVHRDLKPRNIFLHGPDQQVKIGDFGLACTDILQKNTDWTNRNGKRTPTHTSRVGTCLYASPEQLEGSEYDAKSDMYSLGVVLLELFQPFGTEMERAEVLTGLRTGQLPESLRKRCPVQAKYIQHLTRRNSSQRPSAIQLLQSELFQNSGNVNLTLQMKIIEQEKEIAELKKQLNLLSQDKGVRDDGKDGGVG

As for `N#Cc1cc(NC(=O)N[C@H]2CC[C@H](Oc3ccc(C(F)(F)F)cc3)CC2)cc(C(F)(F)F)c1`, the Activity result in data set [1] is given as “Non-Toxic”; in data set [2], “Non-Toxic”; in data set [6] it was under 10%; in data set [7], “Non-Toxic”; in data set [10] it was “Non-Toxic”; in [11] it was under 10%. Besides, the Activity result in data set [14] is “Non-Toxic”; in data set [16], “Non-Toxic”; in data set [18], “Non-Toxic”; in [21], “Dose-dependent effect”. For the same compound, the result in data set [3], in data set [4], in data set [9] and in data set [12] was Active. The Tmax (in general, the time from dosing to the highest level) in [5] was 6 to 24 h. Also, the inhibition in vivo at 150 mg/kg in [8] is 90%. For the same compound, the IC50 (commonly the concentration that gives 50% inhibition) in data set [13] was determined as 250 nM. For the same compound, the half-life in [15] is 40 h. For the same compound, the Ratio in data set [17] worked out at 13.2; in [22], 5.65. Besides, in data set [19], the fold change (FC) turned out to be 9.87. The TGI entry in data set [20] was “Dose-dependent effect”. Moreover, the inhibition in vivo at 37.5 mg/kg in [23] is 50%.
